# Platelet DG rel – inhibitors of platelet dense granule secretion, primary screen, cell-based, MLPCN, human platelets | human platelet-rich plasma, SFLLRN dense granule ATP release, luminescence | inhibition, %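 (compounds screened at 7.5 µM in platelet-rich plasma)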 | AID 1663, 2009 | 300,000 compounds, 0.22% hits;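 active = mean replicate score, as percent of positive control, at or above 50; inconclusive = mean below 50 but at least one replicate at or above 50; inactive = mean and every replicate below 50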
# RanGTP-Imp inh – inhibitors of RanGTP-importin-beta interaction, primary screen, biochemical, FRET, CFP-Ran, YFP-importin-beta, homogeneous; cell-free CFP-Ran/YFP-importin-beta FRET ratio; 300,000 compounds, 1.1% hits; Ran GTPase (GTP-bound) - importin-beta complex; inhibition, % (concentration not given with the values);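 active = more than half of the replicate wells show a fall in the fluorescence ratio signal beyond about 16%, limit read from the data, passing the limit was not always enough; inconclusive = exactly half of the replicate wells pass the set limit; inactive = fewer than half of replicates pass the limit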;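 note: 0% = DMSO wells and 100% = Ran loaded with GDP instead of GTP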
# Runt-SMMHC FRET – inhibitors of RUNX1 Runt–CBFb-SMMHC binding, primary screen, biochemical, FRET, Cerulean-Runt, Venus-CBFb-SMMHC, uHTS | inhibition, % at 20 µM | Cerulean-Runt/Venus-CBFb-SMMHC FRET ratio 530/480, 1 h | 220,000 compounds, 0.74% hits;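 active = mean inhibition across duplicate retests at 20 µM reaching about 50%, limit read from the data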;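 note: 0% = DMSO wells and 100% = wells with excess untagged CBFb-SMMHC; inhibitors lower the FRET ratio by blocking Runt binding to CBFb-SMMHC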
# Target sequence (Q01196 whole entry, looked up): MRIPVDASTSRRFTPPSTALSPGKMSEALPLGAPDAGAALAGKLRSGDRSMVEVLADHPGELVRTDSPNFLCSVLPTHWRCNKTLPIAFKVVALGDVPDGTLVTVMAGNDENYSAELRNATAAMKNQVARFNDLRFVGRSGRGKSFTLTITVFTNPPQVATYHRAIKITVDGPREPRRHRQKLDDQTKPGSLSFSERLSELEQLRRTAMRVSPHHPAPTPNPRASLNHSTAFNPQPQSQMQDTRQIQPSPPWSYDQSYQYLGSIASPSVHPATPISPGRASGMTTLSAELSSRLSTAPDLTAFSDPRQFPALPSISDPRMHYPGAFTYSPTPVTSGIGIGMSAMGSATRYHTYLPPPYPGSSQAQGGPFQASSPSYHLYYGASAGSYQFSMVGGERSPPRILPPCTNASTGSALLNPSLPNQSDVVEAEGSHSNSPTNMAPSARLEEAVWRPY
# Target sequence (Q13951 whole entry, looked up): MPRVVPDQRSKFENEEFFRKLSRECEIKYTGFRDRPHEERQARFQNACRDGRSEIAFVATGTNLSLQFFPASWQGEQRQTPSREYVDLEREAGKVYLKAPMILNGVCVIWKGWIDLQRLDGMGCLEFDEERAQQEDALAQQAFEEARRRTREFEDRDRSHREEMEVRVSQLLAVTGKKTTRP
# Rce1 inhib – yeast Rce1p protease inhibitors, primary screen, biochemical, fluorescence, cell-free homogeneous; CAAX prenyl protease 2 (Saccharomyces cerevisiae (strain ATCC 204508 / S288c)), Q03530; yeast membranes, quenched prenylated peptide cleavage fluorescence; calls only; 290,000 compounds, 0.27% hits;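 active = fall in fluorescence gain of 50% or more versus controls, with final raw signal at or below 3038400; inconclusive = same 50% fall but final raw signal above 3038400; inactive = fall in fluorescence gain under 50%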;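 note: plate controls were neutral control wells for no effect and wells lacking membranes for full effect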
# Runt-CBFb FRET – inhibitors of RUNX1 Runt–CBFb binding, primary screen, biochemical, FRET, Cerulean-Runt, Venus-CBFb, uHTS; Runt-related transcription factor 1 (Homo sapiens) + Core-binding factor subunit beta …; Cerulean-Runt/Venus-CBFb FRET ratio 530/480, 1 h; inhibition, % at 20 µM; 220,000 compounds, 0.46% hits;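 active = inhibition over about 50% at 20 µM in the single-dose screen, limit read from the data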;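 note: 0% = DMSO wells and 100% = excess unlabeled CBFb competitor control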
#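 Reagent – Venus-CBFb binding partner, 100 nM · Assay system – Cerulean-tagged RUNX1 Runt domain (FRET donor) fusion protein · Input – 100 nM per protein · Incubation – two 1 h room-temperature incubations shielded from light · Measured by – FRET fluorescence · Medium – Tris buffer pH 7.5 with salts and BSA · Benchmarks – unlabeled CBFb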
# Numbers without * were called inactive; i = inactive; ? = inconclusive; · = no result shown; + = active, no number. Sampled rows, rich in hits. Any-hit rate of the full collection: about 1.8%.
SMILES,Platelet DG rel,RanGTP-Imp inh,Runt-SMMHC FRET,Rce1 inhib,Runt-CBFb FRET
CCN1CCN(C(=O)C23CCC(C)(C(=O)C2Br)C3(C)C)CC1 (stereo not given),7,7,-1,i,2
CN1C(=O)Cc2cc(S(=O)(=O)N3CCOCC3)ccc21,22,39*,3,i,0
O=C(Nc1ccc(N2CCOCC2)cc1)c1nc2ccccc2s1,88*,-2,-27,i,-18
CC1C2(C)OC(=N)C(C#N)(C(C)O2)C1(C#N)C#N (stereo not given),-1,22*,52*,i,101*
COc1ccc(CCNC(=O)c2ccc(C)s2)cc1OC,27,0,-1,i,0
Cc1ccc2nc(NCc3ccccc3)c(C=NCc3ccccc3)c(=O)n2c1,3,1,0,i,-6
CCCCN(C)C1=CC2=CC(=C(C#N)C#N)CCC2CC1 (stereo not given),3,92*,58*,i,28
CCN(CC)CCN1C(=O)C(O)=C(C(=O)c2ccc(C)o2)C1c1ccccn1 (stereo not given),-2,29*,·,·,·
CCCN(CCC)CCNC(=O)c1cc2c(-c3ccc(Cl)cc3)nn(C)c2s1,5,-3,·,+,·
Cc1ccccc1-c1noc(C(C)NC(=O)c2ccco2)n1 (stereo not given),-1,-1,·,i,·
O=c1[nH]c2ccccc2nc1-c1cccs1,1,9,169*,i,91*
O=C(Nc1c(C(=O)N2CCOCC2)cnn1-c1ccccc1)c1cccc(F)c1,-2,3,·,i,·
CCN1C=C(C(=O)OC)C(c2cccc(OC)c2OC)C(C(=O)OC)=C1,4,126*,86*,i,21
Cc1cc(=O)oc2c(CN3CC(C)OC(C)C3)c(O)c(Cl)cc12 (stereo not given),1,34*,136*,i,108*
COc1cc(C2=NOC(C(=O)Nc3cc(C)on3)C2)cc(OC)c1OC (stereo not given),0,20*,-2,i,9
C=CCn1c(=N)c(S(=O)(=O)c2ccc(C)c(C)c2)cc2c(=O)n3ccccc3nc21,4,160*,·,i,·
Cc1cccn2c(=O)c(C=O)c(N3CC(C)OC(C)C3)nc12 (stereo not given),-34,0,-6,i,2
CC(=O)c1c(N2CCN(CCO)CC2)nc(=S)n(-c2ccccc2)c1C,-5,62*,92*,i,65*
COc1ccc(CCNC(=O)COc2ccc(S(=O)(=O)NC3CCCCC3)cc2Cl)cc1,-15,3,-1,i,-6
c1coc(C2=NCCc3ccccc32)c1,-4,-3,·,i,·
Cc1ccnc(NC(=O)C2CCN(S(=O)(=O)c3ccc(Cl)c(C(F)(F)F)c3)CC2)c1,3,0,·,i,·
Cc1occc1C(=O)Nc1cc(C(C)(C)C)on1,56*,0,2,i,0
CCO[C@@H]1OC(C(=O)O)=C[C@H](c2csc3ccccc23)[C@H]1CCCO,2,-2,3,i,-1
O=C(Nc1cccc(O)c1)C(=O)Nc1ccccn1,71*,4,-1,i,-1
O=C(NC(=S)NNC(=O)c1ccccc1[N+](=O)[O-])c1ccccc1,-35,0,38,i,13
SMILES,Platelet DG rel,RanGTP-Imp inh,Runt-SMMHC FRET,Rce1 inhib,Runt-CBFb FRET
CCOC(=O)c1cc2cc(OC)ccc2nc1C,66*,0,4,i,-2
Cc1cccc(Nc2ncnc(N)c2[N+](=O)[O-])n1,-3,-1,0,i,1
CNS(=O)(=O)c1ccc2c3c(cccc13)C(=O)N2C,-3,5,·,i,·
CCOC(=O)C1=C(C)N(CCCC(=O)O)C(=O)NC1c1ccccc1Cl (stereo not given),-5,-1,·,i,·
CCCCCCc1cc2cc(C(N)=O)c(=N)oc2cc1O,-4,168*,59*,i,20
COC(=O)c1c(-c2ccc(C(C)(C)C)cc2)csc1NC(=O)C1C2CCC(O2)C1C(=O)O (stereo not given),6,-3,27,i,40
COc1cc(-c2ccc3c(=O)c4ccccc4n(C)c3c2)cc(OC)c1OC,3,57*,·,i,·
Cc1ccc(C(=O)N2N=C(c3cccc(NS(C)(=O)=O)c3)CC2c2cccs2)cc1 (stereo not given),2,3,·,i,·
N#Cc1c(Cl)nc(SCc2ccccc2)nc1-c1ccccc1,·,·,-2,·,113*
O=C(Nc1ccc(Cl)cc1)Nc1ccccc1C(=O)O,53*,-1,·,i,·
CCOC(=O)C1CCCc2c1[nH]c1c(C(N)=O)cccc21 (stereo not given),-5,25*,4,i,1
O=C1/C(=C/c2cccc([N+](=O)[O-])c2)Oc2cc(O)ccc21,1,?,·,i,·
Cc1cc2nc(-c3ccc[nH]c3=O)[nH]c2cc1C,52*,1,·,i,·
O=C(O)c1cc(N/N=C/C=C/c2ccccc2)ccc1Cl,4,-2,87*,i,39
c1ccc(CSc2nnc(-c3ccccc3)c(-c3ccccc3)n2)cc1,-6,-2,·,i,·
O=C(O)c1ccc(CN(c2ccccn2)S(=O)(=O)c2ccccc2)cc1,7,-6,4,+,-1
COc1ccc(CCNC(=O)C2CCN(S(=O)(=O)c3ccc(C)cc3)CC2)cc1,-3,-3,·,i,·
Cc1ccc(C(NC(=O)Nc2ccccn2)C(Cl)(Cl)Cl)cc1F (stereo not given),2,3,·,i,·
CC1(c2nnc(-c3ccc(F)cc3)o2)CC(c2ccncc2)=NO1 (stereo not given),-5,3,·,i,·
COc1ccc(-n2nnnc2SCC(=O)N2CCOCC2)cc1,-4,7,-2,?,0
COc1ccc(C#Cc2c(-c3ccsc3)oc3ccc(N4CCOCC4)cc23)cc1,-6,-4,·,i,·
CCn1c(C)c(C(C)=O)c(N2CCN(c3ccc(F)cc3)CC2)nc1=S,1,20*,0,i,23
CCN(CC)CCCNc1cc(C)nc2cc(-c3cccs3)nn12,-2,6,·,+,·
CN(C)S(=O)(=O)c1ccc(N2CCCC2)c(C(=O)Nc2ccccc2Br)c1,-12,7,·,i,·
CCCn1c(=N)c(S(=O)(=O)c2ccc(F)cc2)cc2c(=O)n3cccc(C)c3nc21,-9,144*,·,i,·
COc1ccc(CCNC(=O)c2ccccc2SC)cc1,-4,0,-4,i,0
CCc1ccccc1NC(=O)/C(C#N)=C\c1ccc(Sc2ccccc2)o1,7,16*,-28,·,-6

# High-throughput results (PubChem)
